Test results reported in article PMC4415995 (Advances in Therapy, 2015).
Where two headings read alike, the source gives them in different places. Marks after values point to notes of the source that are not given here.

What was measured:
[1] = type: in vivo, human; details: for AUC / AUC(0-inf) / Cmax / half-life / Tmax: human, plasma, oral; for Cmax: C max
Summary of the method: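 Oral doses of 0.5–5 mg once daily for 7 days, given with 150 mL water before a standardized ~600 kcal breakfast. Venous blood was drawn pre-dose and 0.25–24 h after dosing on Days 1 and 7, and pre-breakfast on Days 9–11. Urine was pooled at 4 °C over intervals. Samples were stored at −70 °C. Parent and active O-deethyl metabolite were measured by solid-phase extraction and LC–MS/MS with deuterated internal standards. Parameters were non-compartmental; metabolite ratio was AUCτ(M2)/AUCτ(parent).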

[2] = test system: Japanese patients with T2DM; experiment: Urine volume, water intake and body weight, 7-day once-daily dosing; type: in vivo, human

With `CCOc1ccc(Cc2cc([C@@H]3S[C@H](CO)[C@@H](O)[C@H](O)[C@H]3O)c(OC)cc2C)cc1` [Luseogliflozin, (1S)-1,5-anhydro-1-[5-(4-ethoxybenzyl)-2-methoxy-4-methylphenyl]-1-thio-D-glucitol] the “Ae0–24” value ([1]; 0.5 mg luseogliflozin OD, Day 1, urine) was 3.76 ± 0.832 % of dose, the “Ae0–24” value ([1]; 0.5 mg luseogliflozin OD, Day 7, urine) was 4.56 ± 1.04 % of dose and the “Ae0–24” value ([1]; 1 mg luseogliflozin OD, Day 1, urine) was 4.06 ± 0.497 % of dose. The “Ae0–24” value ([1]; 1 mg luseogliflozin OD, Day 7, urine) was 4.30 ± 0.875 % of dose, the “Ae0–24” value ([1]; 2.5 mg luseogliflozin OD, Day 1, urine) was 4.51 ± 1.13 % of dose and the “Ae0–24” value ([1]; 2.5 mg luseogliflozin OD, Day 7, urine) was 4.79 ± 1.09 % of dose. For the same molecule, the “Ae0–24” value ([1]; 5 mg luseogliflozin OD, Day 1, urine) was 4.11 ± 0.763 % of dose, the “Ae0–24” value ([1]; 5 mg luseogliflozin OD, Day 7, urine) was 4.56 ± 0.617 % of dose and the “accumulation after multiple doses” value ([1]; AUCinf Day 1 vs AUCτ Day 7 comparable) was “does not accumulate”. For the same molecule, the “dose proportionality for C max and AUCτ (power model)” value ([1]; Day 7, 0.5-5 mg) was “dose proportionality”, the AUC ([1]; 0.5 mg) was 179 ± 32.6 ng·h/mL and the AUC(0-inf) ([1]; 0.5 mg) was 171 ± 38.4 ng·h/mL. The Cmax ([1]; 0.5 mg, 0.5 mg luseogliflozin OD, Day 1, plasma) was 21.9 ± 2.88 ng/mL, the Cmax ([1]; 0.5 mg, 0.5 mg luseogliflozin OD, Day 7, plasma) was 25.6 ± 4.25 ng/mL and the half-life ([1]; 0.5 mg, t 1/2, 0.5 mg luseogliflozin OD, Day 1, plasma) was 9.86 ± 1.57 h. It also gave a half-life ([1]; 0.5 mg, t 1/2, 0.5 mg luseogliflozin OD, Day 7, plasma) of 10.5 ± 1.03 h, a Tmax ([1]; 0.5 mg, t max, 0.5 mg luseogliflozin OD, Day 1, plasma) of 0.857 ± 0.556 h and a Tmax ([1]; 0.5 mg, t max, 0.5 mg luseogliflozin OD, Day 7, plasma) of 0.643 ± 0.244 h. It also gave an AUC ([1]; 1 mg) of 370 ± 55.5 ng·h/mL, an AUC(0-inf) ([1]; 1 mg) of 357 ± 53.9 ng·h/mL and a Cmax ([1]; 1 mg, 1 mg luseogliflozin OD, Day 1, plasma) of 43.7 ± 10.8 ng/mL. The Cmax ([1]; 1 mg, 1 mg luseogliflozin OD, Day 7, plasma) was 52.3 ± 10.9 ng/mL, the half-life ([1]; 1 mg, t 1/2, 1 mg luseogliflozin OD, Day 1, plasma) was 9.61 ± 1.34 h and the half-life ([1]; 1 mg, t 1/2, 1 mg luseogliflozin OD, Day 7, plasma) was 10 ± 1.37 h. For the same molecule, the Tmax ([1]; 1 mg, t max, 1 mg luseogliflozin OD, Day 1, plasma) was 0.688 ± 0.259 h, the Tmax ([1]; 1 mg, t max, 1 mg luseogliflozin OD, Day 7, plasma) was 0.688 ± 0.259 h and the AUC ([1]; 2.5 mg) was 899 ± 148 ng·h/mL. It also gave an AUC(0-inf) ([1]; 2.5 mg) of 864 ± 132 ng·h/mL, a Cmax ([1]; 2.5 mg, 2.5 mg luseogliflozin OD, Day 1, plasma) of 119 ± 27 ng/mL and a Cmax ([1]; 2.5 mg, 2.5 mg luseogliflozin OD, Day 7, plasma) of 136 ± 42 ng/mL. It also gave a half-life ([1]; 2.5 mg, t 1/2, 2.5 mg luseogliflozin OD, Day 1, plasma) of 9.24 ± 0.928 h, a half-life ([1]; 2.5 mg, t 1/2, 2.5 mg luseogliflozin OD, Day 7, plasma) of 9.2 ± 0.71 h and a Tmax ([1]; 2.5 mg, t max, 2.5 mg luseogliflozin OD, Day 1, plasma) of 0.625 ± 0.354 h. The Tmax ([1]; 2.5 mg, t max, 2.5 mg luseogliflozin OD, Day 7, plasma) was 1 ± 0.886 h, the AUC ([1]; 5 mg) was 1880 ± 318 ng·h/mL and the AUC(0-inf) ([1]; 5 mg) was 1690 ± 271 ng·h/mL. For the same molecule, the Cmax ([1]; 5 mg, 5 mg luseogliflozin OD, Day 1, plasma) was 243 ± 45.7 ng/mL, the half-life ([1]; 5 mg, t 1/2, 5 mg luseogliflozin OD, Day 1, plasma) was 8.96 ± 1.11 h and the half-life ([1]; 5 mg, t 1/2, 5 mg luseogliflozin OD, Day 7, plasma) was 9.54 ± 1.26 h. For the same molecule, the Tmax ([1]; 5 mg, t max, 5 mg luseogliflozin OD, Day 1, plasma) was 0.625 ± 0.231 h, the Tmax ([1]; 5 mg, t max, 5 mg luseogliflozin OD, Day 7, plasma) was 0.688 ± 0.259 h and the half-life ([1]; mean t 1/2, all four doses (0.5-5 mg)) was ~10 h. The Tmax ([1]; t max (mean), across 0.5-5 mg doses, Days 1 and 7, plasma) was 0.625 to 1 h, the “Body weight (24 h after dose)” value ([2]; 0.5 mg OD, Day 1) was 67.49 ± 14.32 kg and the “Body weight (24 h after dose) LS mean difference vs placebo (95% CI)” value ([2]; 0.5 mg OD, Day 1) was −0.19 (−0.58, 0.20) kg. For the same molecule, the Urine volume ([2]; 0.5 mg OD, Day 1) was 3148.1 ± 718.5 mL/day, the “Urine volume LS mean difference vs placebo (95% CI)” value ([2]; 0.5 mg OD, Day 1) was 456.1 (−212.4, 1124.7) mL/day and the Water intake ([2]; 0.5 mg OD, Day 1) was 2694.4 ± 936.4 mL/day. The “Water intake LS mean difference vs placebo (95% CI)” value ([2]; 0.5 mg OD, Day 1) was 131.8 (−455.8, 719.3) mL/day, the “Body weight (24 h after dose)” value ([2]; 0.5 mg OD, Day 7) was 66.76 ± 14.29 kg and the “Body weight (24 h after dose) LS mean difference vs placebo (95% CI)” value ([2]; 0.5 mg OD, Day 7) was −0.45 (−1.14, 0.24) kg. For the same molecule, the Urine volume ([2]; 0.5 mg OD, Day 7) was 3053.3 ± 1067.7 mL/day, the “Urine volume LS mean difference vs placebo (95% CI)” value ([2]; 0.5 mg OD, Day 7) was 303.5 (−208.4, 815.3) mL/day and the Water intake ([2]; 0.5 mg OD, Day 7) was 2686.4 ± 929.1 mL/day. For the same molecule, the “Water intake LS mean difference vs placebo (95% CI)” value ([2]; 0.5 mg OD, Day 7) was 175.8 (−407.1, 758.7) mL/day, the “Body weight (24 h after dose)” value ([2]; 1 mg OD, Day 1) was 71.71 ± 18.26 kg and the “Body weight (24 h after dose) LS mean difference vs placebo (95% CI)” value ([2]; 1 mg OD, Day 1) was −0.31 (−0.68, 0.07) kg. The Urine volume ([2]; 1 mg OD, Day 1) was 3284.5 ± 653.4 mL/day, the “Urine volume LS mean difference vs placebo (95% CI)” value ([2]; 1 mg OD, Day 1) was 723.8 (76.7, 1370.9)* mL/day and the Water intake ([2]; 1 mg OD, Day 1) was 3023.8 ± 883.4 mL/day. For the same molecule, the “Water intake LS mean difference vs placebo (95% CI)” value ([2]; 1 mg OD, Day 1) was 513.6 (−54.5, 1081.7) mL/day, the “Body weight (24 h after dose)” value ([2]; 1 mg OD, Day 7) was 71.01 ± 18.10 kg and the “Body weight (24 h after dose) LS mean difference vs placebo (95% CI)” value ([2]; 1 mg OD, Day 7) was −0.51 (−1.17, 0.14) kg. For the same molecule, the Urine volume ([2]; 1 mg OD, Day 7) was 2421.0 ± 795.6 mL/day, the “Urine volume LS mean difference vs placebo (95% CI)” value ([2]; 1 mg OD, Day 7) was −174.9 (−670.3, 320.5) mL/day and the Water intake ([2]; 1 mg OD, Day 7) was 2400.4 ± 583.5 mL/day. The “Water intake LS mean difference vs placebo (95% CI)” value ([2]; 1 mg OD, Day 7) was −64.4 (−628, 499.2) mL/day, the “Body weight (24 h after dose)” value ([2]; 2.5 mg OD, Day 1) was 67.43 ± 7.73 kg and the “Body weight (24 h after dose) LS mean difference vs placebo (95% CI)” value ([2]; 2.5 mg OD, Day 1) was −0.53 (−0.91, −0.15)* kg. The Urine volume ([2]; 2.5 mg OD, Day 1) was 3511.4 ± 522.9 mL/day, the “Urine volume LS mean difference vs placebo (95% CI)” value ([2]; 2.5 mg OD, Day 1) was 643.8 (−3.8, 1291.3) mL/day and the Water intake ([2]; 2.5 mg OD, Day 1) was 2964.0 ± 940.1 mL/day. For the same molecule, the “Water intake LS mean difference vs placebo (95% CI)” value ([2]; 2.5 mg OD, Day 1) was −161.3 (−733.9, 411.4) mL/day, the “Body weight (24 h after dose)” value ([2]; 2.5 mg OD, Day 7) was 66.70 ± 7.84 kg and the “Body weight (24 h after dose) LS mean difference vs placebo (95% CI)” value ([2]; 2.5 mg OD, Day 7) was −0.79 (−1.46, −0.12)* kg. For the same molecule, the Urine volume ([2]; 2.5 mg OD, Day 7) was 3048.5 ± 868.2 mL/day, the “Urine volume LS mean difference vs placebo (95% CI)” value ([2]; 2.5 mg OD, Day 7) was 92.9 (−402.9, 588.6) mL/day and the Water intake ([2]; 2.5 mg OD, Day 7) was 3049.1 ± 856.6 mL/day. For the same molecule, the “Water intake LS mean difference vs placebo (95% CI)” value ([2]; 2.5 mg OD, Day 7) was 46.5 (−521.6, 614.6) mL/day, the “Body weight (24 h after dose)” value ([2]; 5 mg OD, Day 1) was 70.96 ± 9.34 kg and the “Body weight (24 h after dose) LS mean difference vs placebo (95% CI)” value ([2]; 5 mg OD, Day 1) was −0.74 (−1.11, −0.36)* kg. The Urine volume ([2]; 5 mg OD, Day 1) was 3939.8 ± 1386.0 mL/day, the “Urine volume LS mean difference vs placebo (95% CI)” value ([2]; 5 mg OD, Day 1) was 888.4 (235, 1541.8)* mL/day and the Water intake ([2]; 5 mg OD, Day 1) was 3256.8 ± 1581.7 mL/day. For the same molecule, the “Water intake LS mean difference vs placebo (95% CI)” value ([2]; 5 mg OD, Day 1) was 17.3 (−558.5, 593.1) mL/day, the “Body weight (24 h after dose)” value ([2]; 5 mg OD, Day 7) was 70.24 ± 9.09 kg and the “Body weight (24 h after dose) LS mean difference vs placebo (95% CI)” value ([2]; 5 mg OD, Day 7) was −0.97 (−1.62, −0.31)* kg. For the same molecule, the Urine volume ([2]; 5 mg OD, Day 7) was 3471.4 ± 1204.5 mL/day, the “Urine volume LS mean difference vs placebo (95% CI)” value ([2]; 5 mg OD, Day 7) was 300.4 (−199.9, 800.6) mL/day and the Water intake ([2]; 5 mg OD, Day 7) was 3141.0 ± 1387.3 mL/day. The “Water intake LS mean difference vs placebo (95% CI)” value ([2]; 5 mg OD, Day 7) was 38.5 (−532.7, 609.8) mL/day.
